The values that follow come from ChEMBL document CHEMBL1914351, “Design, synthesis and biological evaluation of 3-substituted 2,5-dimethyl-N-(3-(1H-tetrazol-5-yl)phenyl)pyrroles as novel potential HIV-1 gp41 inhibitors” (Bioorg Med Chem, 2011).

Series [1] can be described thus: Inhibition of HIV1 gp41 assessed as gp41-six-helix bundle formation after 30 mins by sandwich ELISA. The arrangement: species or system Human immunodeficiency virus 1. The procedure, abridged: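 N36 peptide (2 µM) preincubated with graded compound concentrations at 37 °C for 30 min, then C34 (2 µM) added for another 30 min at 37 °C. Mixture captured on plates coated with anti-6-HB rabbit IgG (10 µg/mL); detected with mAb NC-1, biotinylated anti-mouse IgG, SA-HRP, TMB; A450. Percent inhibition calculated; triplicate.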
(An ELISA detects its analyte on a solid surface through an enzyme-linked reagent.)

For series [2], the system named is Human immunodeficiency virus 1. The experiment in a line: Antiviral activity against HIV1 3B infected in human MT2 cells assessed as inhibition of p24 production after 4 days by ELISA. It is filed as functional, organism-based.
Series [3] in a line: Cytotoxicity against human MT2 cells after 4 days using XTT assay. It is filed as cell-based. In short, it runs like this: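 MT-2 cells (5×10^5/mL) mixed with equal volume of graded compound concentrations, 37 °C for 4 days; XTT (1 mg/mL) containing 0.02 µM PMS added, A450 read after 4 h. CC50 calculated by CalcuSyn; triplicate, mean ± SD.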
For orientation: Tetrazolium dyes change colour on reduction, which living cells bring about.

Series [4] can be described thus: Selectivity index, ratio of CC50 for human MT2 cells to EC50 for HIV1 3B. It is filed as toxicity, cell-based. The conditions noted are these: read-out: Ratio CC50/EC50. In short, it runs like this: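 Ratio CC50/EC50, CC50 from XTT cytotoxicity in MT-2 cells over 4 days and EC50 from p24 inhibition in HIV-1 IIIB-infected MT-2 cells at day 4.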
Setting [5] is: Human immunodeficiency virus 1, 3B, MT2, 96 h, read-out: EC50.

One may read the IC50 as the concentration that inhibits the measured activity by half. As a reminder, the EC50 is the midpoint of the concentration-response curve. One may read the CC50 as the concentration at which the toxic effect on the cells reaches its halfway point. The low end stands for harm at low concentration, the high end for better tolerance by the cells. Take `COc1ccc(N2C(=O)/C(=C/c3cc(C)n(-c4cccc(-c5nnn[nH]5)c4)c3C)SC2=S)cc1`: in series [1] (read-out: IC50), the IC50 is 9.2 µM. For the same molecule, the concentration giving a half-maximal response (EC50) in series [2] (setting [5]) came to 47.9 µM. In series [3], this molecule returned a CC50 at 96 h of 87 µM. Moreover, the selectivity ratio in series [4] was found to be 1.8.
In the case of `Cc1cc(C=C(C#N)C#N)c(C)n1-c1cccc(-c2nnn[nH]2)c1`, in series [1], the IC50 result is “Not Active”. Moreover, in series [2] (mt2), the EC50 result is “Not Active”. In addition, the CC50 at 96 h in series [3] was greater than 400 µM.
Turning to `Cc1cc(/C=C/[N+](=O)[O-])c(C)n1-c1cccc(-c2nnn[nH]2)c1`, the IC50 result in series [1] is on record as “Not Active”. In series [2] (setting [5]), the EC50 stood at 29.3 µM. The molecule further showed a CC50 at 96 h in series [3] of 78.8 µM. The selectivity ratio in series [4] was found to be 2.7.
With `CCOC(=O)/C(C#N)=C/c1cc(C)n(-c2cccc(-c3nnn[nH]3)c2)c1C`, the half-inhibitory concentration (IC50) entry in series [1] is “Not Active”. For the same molecule, the EC50 in series [2] (setting [5]) was found to be 18 µM. In series [3], this molecule registered a half-maximal cytotoxic concentration (CC50) at 96 h of 76.8 µM. The selectivity ratio in series [4] was 4.3.
Turning to `CCOC(=O)C(=Cc1cc(C)n(-c2cccc(-c3nnn[nH]3)c2)c1C)C(=O)OCC`, the IC50 in series [1] (read-out: IC50) came to 12.1 µM. Besides, in series [2] (setting [5]), the EC50 stood at 17.2 µM. In addition, the CC50 at 96 h in series [3] turned out to be 77.4 µM. In series [4], the selectivity ratio turned out to be 4.5.
In the same order, the values of `Cc1cc(/C=C2\SC(=S)N(c3ccccc3)C2=O)c(C)n1-c1cccc(-c2nnn[nH]2)c1` are 4.4 µM, 3.2 µM, 61 µM and 19.
Take `COc1cccc(N2C(=O)/C(=C/c3cc(C)n(-c4cccc(-c5nnn[nH]5)c4)c3C)SC2=S)c1`: the IC50 in series [1] (read-out: IC50) is 3.1 µM. In series [2] (setting [5]), the EC50 was determined as 6 µM. Further, in series [3], half-maximal cytotoxicity (CC50 at 96 h) was put at 40.6 µM. Also, in series [4], the selectivity ratio amounted to 6.8.
As for `Cc1cc(/C=C2\SC(=S)N(c3cccc(C(F)(F)F)c3)C2=O)c(C)n1-c1cccc(-c2nnn[nH]2)c1`, the IC50 entry in series [1] is “Not Active”. The EC50 in series [2] (setting [5]) came to 6.8 µM. This molecule yielded a CC50 at 96 h in series [3] of 15.8 µM. In addition, the selectivity ratio in series [4] stood at 2.3.
In the case of `Cc1cc(/C=C2\SC(=S)N(c3cccc(O)c3)C2=O)c(C)n1-c1cccc(-c2nnn[nH]2)c1`, in series [1] (read-out: IC50), the IC50 stood at 7.7 µM. The half-maximal effective concentration (EC50) in series [2] (setting [5]) came out at 6.3 µM. This molecule also yielded a CC50 at 96 h in series [3] of 35.6 µM. For the same molecule, the selectivity ratio in series [4] came to 5.7.
For the molecule `Cc1cc(/C=C2\SC(=S)N(c3cccc(Br)c3)C2=O)c(C)n1-c1cccc(-c2nnn[nH]2)c1`, in series [1], the IC50 result is listed as “Not Active”. In addition, the EC50 in series [2] (setting [5]) was determined as 9.8 µM. In series [3], the cytotoxic concentration (CC50) at 96 h is 22.6 µM. The selectivity ratio in series [4] came out at 2.3.
On to `Cc1cc(/C=C2\SC(=S)N(c3cccc([N+](=O)[O-])c3)C2=O)c(C)n1-c1cccc(-c2nnn[nH]2)c1`, for which the IC50 in series [1] (read-out: IC50) was 3.2 µM. The half-maximal effective concentration (EC50) in series [2] (setting [5]) was 23.9 µM. The molecule further returned a CC50 at 96 h in series [3] of 77 µM. Further, in series [4], the selectivity ratio amounted to 3.2.
In the same order, the values of `Cc1cc(/C=C2\SC(=S)N(c3ccc(C(F)(F)F)cc3)C2=O)c(C)n1-c1cccc(-c2nnn[nH]2)c1` are 2.7 µM, 13.1 µM, 27.1 µM and 2.1.
Consider `Cc1cc(/C=C2\SC(=S)N(c3ccc(O)cc3)C2=O)c(C)n1-c1cccc(-c2nnn[nH]2)c1`, for which the half-maximal inhibitory concentration (IC50) in series [1] (read-out: IC50) came to 20.6 µM. The EC50 in series [2] (setting [5]) was 25.7 µM. In addition, the CC50 at 96 h in series [3] came to 45.6 µM. The selectivity ratio in series [4] was determined as 1.8.
In the same order, the values of `Cc1cc(/C=C2\SC(=S)N(c3ccc(Br)cc3)C2=O)c(C)n1-c1cccc(-c2nnn[nH]2)c1` are 4.6 µM, 2.2 µM, 46.8 µM and 21.
On the same counts, the results for `Cc1cc(/C=C2\SC(=S)N(Cc3ccccc3)C2=O)c(C)n1-c1cccc(-c2nnn[nH]2)c1` are 12.7 µM, 12.3 µM, 150 µM and 12.
As to `Cc1cc(/C=C2\SC(=S)N(CCc3ccccc3)C2=O)c(C)n1-c1cccc(-c2nnn[nH]2)c1`, the IC50 in series [1] (read-out: IC50) was 28.1 µM. For the same molecule, the 50% effective concentration (EC50) in series [2] (setting [5]) came out at 4.1 µM. The CC50 at 96 h in series [3] came out at 45.7 µM. Further, the selectivity ratio in series [4] is 11.
In the same order, the values of `COc1ccc(N2C(=O)N/C(=C\c3cc(C)n(-c4cccc(-c5nnn[nH]5)c4)c3C)C2=O)cc1` are 22.6 µM, 51.6 µM, 101 µM and 2.
On the same counts, the results for `Cc1cc(/C=C2\NC(=O)N(c3cccc(C(F)(F)F)c3)C2=O)c(C)n1-c1cccc(-c2nnn[nH]2)c1` are 41.6 µM, 48.9 µM, 76.5 µM and 1.6.
Regarding `O=C(O)c1cc(-n2cccc2)ccc1Cl`, the IC50 in series [1] (read-out: IC50) amounted to 58.7 µM.
Take `Cc1ccc(C)n1-c1cccc(-c2nnn[nH]2)c1`: in series [1] (read-out: IC50), the IC50 turned out to be 25.6 µM. In addition, the selectivity ratio in series [4] worked out at 32.
